Measurements from ChEMBL document CHEMBL1136803, “Azasterols as inhibitors of sterol 24-methyltransferase in Leishmania species and Trypanosoma cruzi” (J Med Chem, 2003).
“And” between values parts separate entries of the source, which are not always exact repeats. Equal values may be shown once.

What was measured:
[1] = system: Leishmania amazonensis; test: In vitro inhibitory concentration against Leishmania amazonensis promastigotes; type: functional, organism-based
Summary of the method: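 L. amazonensis MHOM/BR/75/Josefa promastigotes (mouse-passaged) in Warren's medium with 10% fetal bovine serum at 25 °C; exponential-phase cells incubated with compound 96 h, counted by Neubauer hemocytometer. IC₅₀ from I = Imax·C/(IC₅₀+C), Imax 100%.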

[2] = system: Leishmania donovani; test: In vitro inhibitory concentration against Leishmania donovani intracellular amastigotes; type: functional, organism-based
Summary of the method: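 CD1 mouse starch-induced peritoneal macrophages in RPMI1640 + 10% HIFCS, 37 °C, 5% CO₂, infected with hamster-spleen L. donovani MHOM/ET/67/L82 amastigotes (5:1); after 24 h drug exposure for 5 days, overlay replaced day 3, top concentration 30 μg/mL, quadruplicates. Methanol-fixed, Giemsa-stained, scored microscopically; ED₅₀ by curve fitting; Pentostam positive control.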

[3] = system: Leishmania amazonensis; test: (§1) Effect of compound on free sterol compositions of leishmania mexicana amazonensis promastigotes at a concentration of 0.1 uM; type: functional
Summary of the method: (§2)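 L. mexicana amazonensis promastigotes grown in LIT medium with lactalbumin and 10% fetal calf serum at 26 °C without agitation; cultures started at 2 × 10⁶ cells/mL, drug added at 0.5–1 × 10⁷ cells/mL. Total lipids extracted, split into neutral and polar fractions by silicic acid chromatography, sterols analysed by gas-liquid chromatography; read-out is % 24-alkylated vs 24-nonalkylated sterols.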

[4] = system: Leishmania amazonensis; test: as §1; type: functional; summary of the method: as §2; remark: listed apart in the source
[5] = Evaluated for its toxicity against KB cells; type: cell-based; details: Homo sapiens
Summary of the method: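 KB cells seeded at 4 × 10⁴/mL in RPMI 1640 + 10% HIFCS, 24 h at 37 °C, 5% CO₂, then exposed to 300, 30, 3 and 0.3 μg/mL in triplicate for 72 h; podophyllotoxin positive control. AlamarBlue added for 2–4 h, fluorescence at EX/EM 530/585 nm; ED₅₀ relative to blanks and untreated controls.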

[6] = In vitro inhibitory concentration against Trypanosoma cruzi intracellular amastigotes; type: functional, cell-based
[7] = In vitro inhibitory concentration against Trypanosoma cruzi epimastigotes; type: functional
Summary of the method: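 T. cruzi Y strain epimastigotes in liver infusion tryptose medium with 10% fetal bovine serum at 28 °C; exponential-phase parasites incubated with compound 96 h, counted by Neubauer hemocytometer. IC₅₀ from I = Imax·C/(IC₅₀+C), Imax 100%.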

[8] = system: Leishmania amazonensis; test: In vitro inhibitory concentration against Leishmania amazonensis intracellular amastigotes; type: functional, organism-based
Summary of the method: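 Swiss mouse peritoneal macrophages adhered 24 h at 37 °C, 5% CO₂, infected with stationary-phase L. amazonensis promastigotes (1:10) at 35 °C for 2 h, washed, held 24 h drug-free, then exposed to compound for 96 h. Bouin-fixed, Giemsa-stained; percentage of infected cells scored, IC₅₀ from hyperbolic inhibition function I = Imax·C/(IC₅₀+C).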

[9] = system: Leishmania amazonensis; test: Effect of compound on free sterol composition of leishmania mexicana amazonensis promastigotes at a concentration of 0 uM,; type: functional; summary of the method: as §2
[10] = system: Leishmania amazonensis; test: Effect of compound on free sterol compositions of leishmania mexicana amazonensis promastigotes at a concentration of 1.0 uM; type: functional; summary of the method: as §2
[11] = system: Leishmania amazonensis; test: Effect of compound on free sterol compositions of leishmania mexicana amazonensis promastigotes at a concentration of 0.01 uM; type: functional; summary of the method: as §2
[12] = system: Leishmania amazonensis; test: Effect on free sterol compositions of leishmania mexicana amazonensis promastigotes at a concentration of 0.1 uM; type: functional; summary of the method: as §2

Structure (SMILES)	IC50 [1] [µM]	IC50 [2] [µM]	IC50 [8] [µM]	Effect [3] [%]	Effect [4] [%]	IC50 [5] [µM]	IC50 [6] [µM]	IC50 [7] [µM]	Effect [9] [%]	Effect [10] [%]	Effect [11] [%]	Effect [12]
CC(O)(C1CCCCN1)[C@H]1CC[C@H]2[C@@H]3CCC4C[C@@H](O)CC[C@]4(C)[C@H]3CC[C@]12C (some centres undefined)	0.1	8.9	0.01	11.1	64.2	11.9	7.4	0.94	9.8	–	–	–
CCC(=O)N1CCCC(C(C)(O)[C@H]2CC[C@H]3[C@@H]4CCC5C[C@@H](O)CC[C@]5(C)[C@H]4CC[C@]23C)C1 (some centres undefined)	–	37.9	–	11.7	–	336	64.6	–	–	49.7	–	–
CCC(=O)N1CCCCC1C(C)(O)[C@H]1CC[C@H]2[C@@H]3CCC4C[C@@H](O)CC[C@]4(C)[C@H]3CC[C@]12C (some centres undefined)	–	23.1	–	17.7	4.4	11.1	22.8	–	–	–	–	–
CCC(=O)N1CCCCC1C(C)(O)[C@H]1CC[C@H]2[C@@H]3CCC4C[C@@H](O[Si](C)(C)C(C)(C)C)CC[C@]4(C)[C@H]3CC[C@]12C (some centres undefined)	10.3	> 52	8	–	–	> 520	> 52	1	–	–	–	–
CC(O)(C1CCCNC1)[C@H]1CC[C@H]2[C@@H]3CCC4C[C@@H](O)CC[C@]4(C)[C@H]3CC[C@]12C (some centres undefined)	–	4.8	–	13.1	63.7	29.2	18	–	–	–	–	–
CC(O)(c1ccncc1Cl)[C@H]1CC[C@H]2[C@@H]3CCC4C[C@@H](O)CC[C@]4(C)[C@H]3CC[C@]12C (some centres undefined)	–	> 69	–	–	–	< 0.7	50	–	–	–	–	–
CC(O)(c1ccccn1)[C@H]1CC[C@H]2[C@@H]3CCC4C[C@@H](O)CC[C@]4(C)[C@H]3CC[C@]12C (some centres undefined)	1.14	14.6	1	15.5	1.6	11.3	32.9	1.03	–	–	–	–
CCC(=O)N1CCCC(C(C)(O)[C@H]2CC[C@H]3[C@@H]4CCC5C[C@@H](O[Si](C)(C)C(C)(C)C)CC[C@]5(C)[C@H]4CC[C@]23C)C1 (some centres undefined)	1.21	> 52	1	–	–	> 520	> 52	0.6	–	–	–	–
CC(O)(c1ccncc1)[C@H]1CC[C@H]2[C@@H]3CCC4C[C@@H](O)CC[C@]4(C)[C@H]3CC[C@]12C (some centres undefined)	3.41	11.3	3	–	–	30.7	35	0.68	–	–	–	–

Continued, in another order:

IC50 [1] [µM]	IC50 [2] [µM]	IC50 [8] [µM]	Structure (SMILES)	Effect [3] [%]	Effect [4] [%]	IC50 [5] [µM]	IC50 [6] [µM]	IC50 [7] [µM]	Effect [9] [%]	Effect [10] [%]	Effect [11] [%]	Effect [12]
1.09	> 58	0.02	CC(O)(C1CCCCN1)[C@H]1CC[C@H]2[C@@H]3CCC4C[C@@H](O[Si](C)(C)C(C)(C)C)CC[C@]4(C)[C@H]3CC[C@]12C (some centres undefined)	8.5	<1	> 579	50	0.6	–	–	–	–
1.88	> 59	1	CC(O)(c1ccccn1)[C@H]1CC[C@H]2[C@@H]3CCC4C[C@@H](O[Si](C)(C)C(C)(C)C)CC[C@]4(C)[C@H]3CC[C@]12C (some centres undefined)	–	–	> 586	> 59	0.68	–	–	–	–
4.24	23.4	3	CC(O)(c1cccnc1)[C@H]1CC[C@H]2[C@@H]3CCC4C[C@@H](O)CC[C@]4(C)[C@H]3CC[C@]12C (some centres undefined)	12.4	41.9	> 755	13.3	0.62	–	–	4.7	3.1% and 4.1% and 11.1%
–	> 55	–	CC(O)(c1ccncc1Cl)[C@H]1CC[C@H]2[C@@H]3CCC4C[C@@H](O[Si](C)(C)C(C)(C)C)CC[C@]4(C)[C@H]3CCC12C (some centres undefined)	–	–	234	> 55	–	–	–	–	–
3.21	15	2	CC(O)(c1ccncc1)[C@H]1CC[C@H]2[C@@H]3CCC4C[C@@H](O[Si](C)(C)C(C)(C)C)CC[C@]4(C)[C@H]3CC[C@]12C (some centres undefined)	–	–	574	6.1	0.67	–	–	–	–
1.75	13.9	1.5	CC(O)(c1cccnc1)[C@H]1CC[C@H]2[C@@H]3CCC4C[C@@H](O[Si](C)(C)C(C)(C)C)CC[C@]4(C)[C@H]3CC[C@]12C (some centres undefined)	–	–	> 586	51.2	1.2	–	–	–	6.6%
1.4	6.4	1	CC(O)(C1CCCNC1)[C@H]1CC[C@H]2[C@@H]3CCC4C[C@@H](O[Si](C)(C)C(C)(C)C)CC[C@]4(C)[C@H]3CC[C@]12C (some centres undefined)	–	–	2.5	42.1	1.01	–	–	–	–
